Test [1] concerns Mus musculus. Kind of test: Number of survivors on 30th day at dose 50 mg/kg/day in 10 mice implanted with P388 leukemia cell line; 7/10. It is filed as functional.
The subject of test [2] is Mus musculus. The test is described as follows: 7 Percent increase in life span at dose 75 mg/kg/day in 7 mice implanted with P388 leukemia cell line for 1,8,15 schedule day in Exp-1. It is filed as functional.
Test [3] relates to Mus musculus. Kind of test: Number of survivors on 60th day at dose 56 mg/kg/day in 10 mice implanted with P388 leukemia cell line; 2/10. The test is classed as functional.
The subject of test [4] is Mus musculus. Kind of test: Percent increase in life span of DBA2 mice after inoculation with L1210 leukemia intravenously at a dose of 70 mg/kg per day. It is filed as functional. The conditions noted are these: route intravenous. The procedure, abridged:
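Female DBA2 mice inoculated iv on day 0 with 10^4 L1210 cells; drugs given iv as sulfate salts in physiological saline, mostly once on day 1. %ILS from all deaths and survivors as (T/C × 100) − 100; survivors scored on days 30 and 60.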

Test [5] concerns Mus musculus. Kind of test: Percent increase in life span at dose 55 mg/kg/day in 10 mice implanted with P388 leukemia cell line for 1st schedule day. The test is classed as functional.
For test [6], the system named is Mus musculus. The test is described as follows: Number of survivors of DBA2 mice on 30th day after inoculation with L1210 leukemia cell line intravenously at a dose of 60 mg/kg/day; 0/10. It is filed as functional. The conditions noted are these: route intravenous.
In test [7] the test system is Mus musculus. The test is described as follows: Number of survivors on 60th day at dose 6 mg/kg/day in 9 mice implanted with P388 leukemia cell line; 0/10. The test is classed as functional.
Test [8] relates to Mus musculus. Kind of test: Number of survivors of DBA2 mice on 30th day after inoculation with L1210 leukemia cell line intravenously at a dose of 10 mg/kg/day; 0/10. The test is classed as functional. The conditions noted are these: route intravenous.
Test [9] has as its system Mus musculus. Kind of test: Number of survivors on 30th day at dose 11 mg/kg/day in 10 mice implanted with P388 leukemia cell line; 0/10. The test is classed as functional.
The subject of test [10] is Mus musculus. Kind of test: Number of survivors of DBA2 mice on 30th day after inoculation with L1210 leukemia cell line intravenously at a dose of 4.5 mg/kg/day; 0/10. The test is classed as functional. The following applies: route intravenous.
The test system of test [11] is Mus musculus. The test is described as follows: Percent increase in life span of DBA2 mice after inoculation with L1210 leukemia intravenously at a dose of 3.5 mg/kg per day. It is filed as functional. The conditions noted are these: route intravenous.
The test system of test [12] is Mus musculus. Kind of test: Percent increase in life span at dose 2 mg/kg/day in 7 mice implanted with P388 leukemia cell line for 1,8,15 scheduled days. It is filed as functional.
The subject of test [13] is Mus musculus. The test is described as follows: Percent increase in life span of BDF1 mice after inoculation with P388 leukemia cells intraperitoneally at a dose of 0.30 mg/kg per day for 1-9 scheduled days. The following applies: P388, ip.

Broadly, the ILS is the gain in survival time of treated over control animals, in per cent. High values mean much gain in survival, low ones little gain in survival.

For `CCOC(=O)[C@H](Cc1c[nH]c2ccccc12)NC(=O)[C@@]1(O)[C@H](O)[C@]2(CC)C=CCN3CC[C@@]4(c5cc([C@@]6(C(=O)OC)C[C@H]7C[N@](CCc8c6[nH]c6ccccc86)C[C@](O)(CC)C7)c(OC)cc5N(C)[C@@]14C)[C@@H]32`, the figures for the Survivors with Mus musculus [1], in the test on Mus musculus [3] and in the test on Mus musculus [6] were 7, 2 and 0, respectively. This compound also displayed an ILS at 75 mg/kg/day with Mus musculus [2] of 108%. Also, the ILS at 70 mg/kg/day in the test on Mus musculus [4] came out at 61.8%. In addition, in the test with Mus musculus [5], the ILS at 55 mg/kg/day was above 261%.
For `CCOC(=O)[C@@H](NC(=O)[C@@]1(O)[C@H](O)[C@]2(CC)C=CCN3CC[C@@]4(c5cc([C@@]6(C(=O)OC)C[C@H]7C[N@](CCc8c6[nH]c6ccccc86)C[C@](O)(CC)C7)c(OC)cc5N(C)[C@@]14C)[C@@H]32)[C@@H](C)CC`, the Survivors in the test with Mus musculus [7] and in the test with Mus musculus [8] was 0 each time.
On to `CC[C@]1(O)C[C@@H]2CN(CCc3c([nH]c4ccccc34)[C@@](C(=O)OC)(c3cc4c(cc3OC)N(C)[C@H]3[C@@](O)(C(=O)OC)[C@H](OC(C)=O)[C@]5(CC)C=CCN6CC[C@]43[C@@H]65)C2)C1` [VINBLASTINE], for which the Survivors in the test on Mus musculus [9] came to 0.
In the test with Mus musculus [10], `CC[C@]1(O)C[C@H]2CN(CCc3c([nH]c4ccccc34)[C@@](C(=O)OC)(c3cc4c(cc3OC)N(C=O)[C@H]3[C@@](O)(C(=O)OC)[C@H](OC(C)=O)[C@]5(CC)C=CCN6CC[C@]43[C@@H]65)C2)C1` [VINCRISTINE] gave a Survivors of 0. Moreover, in the test with Mus musculus [11], the ILS at 3.5 mg/kg/day was 14.7%.
`CC[C@]1(O)C[C@@H]2CN(CCc3c([nH]c4ccccc34)[C@@](C(=O)OC)(c3cc4c(cc3OC)N(C)[C@H]3[C@@](O)(C(N)=O)[C@H](O)[C@]5(CC)C=CCN6CC[C@]43[C@@H]65)C2)C1` [VINDESINE] yielded an ILS at 2 mg/kg/day with Mus musculus [12] of 31%. This compound had an ILS at 0.3 mg/kg/day with Mus musculus [13] of 95%.

The values above are taken from ChEMBL document CHEMBL1122917, “Vinblastin-23-oyl amino acid derivatives: chemistry, physicochemical data, toxicity, and antitumor activities against P388 and L1210 leukemias” (J Med Chem, 1985).
